The subject of test [1] is Hamster. In words: Increase of HDL cholesterol in normal-fed hamster at 45 mg/kg/day. Format: functional, organism-based. Conditions: Cricetinae.
Test [2] relates to Rattus norvegicus. In words: Increase of Apo A-I level in cholesterol-fed male rats at 50 mg/kg/day relative to control. The class given is functional. The method in brief: (§1)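 Drug mixed into diet, fed ad libitum for 8 days to groups of six male Sprague–Dawley rats on a cholesterol diet. Serum Apo A-I measured by SDS–polyacrylamide gel electrophoresis or by rat competition ELISA. Reported as % change versus untreated controls, with significance set at p < 0.05.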

The subject of test [3] is Rattus norvegicus. In words: Triglyceride level in cholesterol-fed male rats at 50 mg/kg/day relative to control. Format: functional. The method in brief: (§2)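 Male Sprague–Dawley rats on a cholesterol diet, in groups of six, received the compound in the diet ad libitum for 8 days. Serum triglycerides are expressed as % change relative to untreated controls, with significance at p < 0.05 versus controls.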

Test [4] relates to Rattus norvegicus. As to the kind of experiment: Increase of total cholesterol level in cholesterol-fed male rats at 50 mg/kg/day relative to control. Format: functional. The method in brief:
(§3)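 Dietary (ad libitum) dosing of groups of six male Sprague–Dawley rats on a cholesterol diet for 8 days. Serum total cholesterol was quantitated enzymatically by a colorimetric method and expressed as % change relative to untreated controls, with significance at p < 0.05.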

Test [5] deals with Rattus norvegicus. In words: Increase of HDL level in cholesterol-fed male rats by ultracentrifugation method at 50 mg/kg/day relative to control. The class given is functional. The method in brief: (§4)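 Cholesterol-fed male Sprague–Dawley rats, six per group, given drug in the diet ad libitum for 8 days. Serum lipoproteins separated by classical ultracentrifugation and HDL cholesterol measured by an enzymatic colorimetric method. Expressed as % change versus untreated controls, with significance set at p < 0.05.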

For another test, the system named is Canis familiaris. As to the kind of experiment: Increase of HDL cholesterol in normal-fed dog at 250 mg/kg/day. The class given is functional, organism-based. Conditions: Canis lupus familiaris.
For test [6], the system named is Hamster. As to the kind of experiment: Increase of HDL cholesterol in chow-fed hamster at 45 mg/kg/day. The class given is functional, organism-based. Conditions: Cricetulus griseus.
Test [7] relates to Rattus norvegicus. In words: Increase of HDL level in cholesterol-fed male rats by FPLC method at 50 mg/kg/day relative to control. The class given is functional. The method in brief: (§5)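 Groups of six male Sprague–Dawley rats on a cholesterol diet received drug in the diet, ad libitum, for 8 days. Serum lipoproteins separated by FPLC, adapted for robotic automation, and cholesterol quantitated enzymatically by colorimetry. HDL given as % change versus untreated controls, with significance set at p < 0.05.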

Test [8] relates to Rattus norvegicus. In words: Increase of HDL cholesterol in normal-fed rat at 50 mg/kg/day. The class given is functional.
The subject of test [9] is Rattus norvegicus. As to the kind of experiment: Weight gain in cholesterol-fed male rats at 50 mg/kg/day relative to control. Format: functional. The method in brief:
(§6)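 Groups of six male Sprague–Dawley rats on a cholesterol diet received the compound in the diet, ad libitum, over 8 days. Body weight gain is reported as % change relative to untreated controls.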

Test [10] is filed under the species Rattus norvegicus. In words: Increase in liver enzyme Aspartate aminotransferase. The class given is functional. Also on record: concentration or dose not given beside the values.
The test system of test [11] is Rattus norvegicus. In words: Increase of Apolipoprotein A-I level in cholesterol-fed male rats at 62 mg/kg/day relative to control. The class given is functional. The method in brief: as §1
For test [12], the species on record is Rattus norvegicus. In words: Increase in liver enzyme Alkaline phosphatase. Further details: concentration or dose not given beside the values. The class given is functional.
Test [13] deals with Rattus norvegicus. As to the kind of experiment: Weight gain in cholesterol-fed male rats at 62 mg/kg/day relative to control. Format: functional. The method in brief:
as §6

The test system of test [14] is Rattus norvegicus. As to the kind of experiment: Increase of HDL level in cholesterol-fed male rats by ultracentrifugation method at 62 mg/kg/day relative to control. The class given is functional. The method in brief:
as §4

Test [15] deals with Rattus norvegicus. As to the kind of experiment: Increase of total cholesterol level in cholesterol-fed male rats at 62 mg/kg/day relative to control. Format: functional. The method in brief: as §3
For test [16], the target named is T1, Peroxisome proliferator-activated receptor alpha (Rattus norvegicus, UniProt P37230).
T1 sequence (P37230 whole entry): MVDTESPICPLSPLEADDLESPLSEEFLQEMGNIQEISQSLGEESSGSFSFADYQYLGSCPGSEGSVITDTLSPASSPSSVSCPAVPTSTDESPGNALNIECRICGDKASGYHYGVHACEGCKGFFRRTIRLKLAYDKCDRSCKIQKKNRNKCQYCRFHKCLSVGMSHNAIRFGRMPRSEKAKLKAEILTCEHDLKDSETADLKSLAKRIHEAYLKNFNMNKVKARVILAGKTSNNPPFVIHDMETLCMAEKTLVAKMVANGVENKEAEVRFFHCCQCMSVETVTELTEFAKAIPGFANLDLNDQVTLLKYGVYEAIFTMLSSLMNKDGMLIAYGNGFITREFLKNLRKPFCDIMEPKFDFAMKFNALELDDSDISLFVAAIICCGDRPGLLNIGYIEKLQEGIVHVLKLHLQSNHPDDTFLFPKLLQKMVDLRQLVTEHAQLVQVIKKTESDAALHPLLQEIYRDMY
As to the kind of experiment: Activity against PPAR-alpha.

Test [17] has as its system Rattus norvegicus. In words: Increase of HDL level in cholesterol-fed male rats by FPLC method at 62 mg/kg/day relative to control. The class given is functional. The method in brief: as §5
For test [18], the target named is T2, Peroxisome proliferator-activated receptor delta (Homo sapiens, UniProt Q03181).
T2 sequence (Q03181 whole entry): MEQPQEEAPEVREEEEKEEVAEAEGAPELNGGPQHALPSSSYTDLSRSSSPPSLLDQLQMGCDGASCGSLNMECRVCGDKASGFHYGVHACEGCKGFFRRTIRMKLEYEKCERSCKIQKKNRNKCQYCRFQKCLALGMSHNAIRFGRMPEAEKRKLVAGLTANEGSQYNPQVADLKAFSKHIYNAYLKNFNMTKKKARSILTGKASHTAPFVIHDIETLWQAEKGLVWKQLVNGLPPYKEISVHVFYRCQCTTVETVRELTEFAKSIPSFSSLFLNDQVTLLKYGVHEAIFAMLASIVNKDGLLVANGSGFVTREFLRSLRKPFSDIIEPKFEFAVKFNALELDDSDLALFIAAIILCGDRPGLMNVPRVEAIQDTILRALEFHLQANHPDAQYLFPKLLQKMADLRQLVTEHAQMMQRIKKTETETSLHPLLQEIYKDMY
In words: Activity against PPAR-delta.

The test system of test [19] is Rattus norvegicus. In words: Triglyceride level in cholesterol-fed male rats at 62 mg/kg/day relative to control. The class given is functional. The method in brief:
as §2

The test system of test [20] is Rattus norvegicus. In words: Weight gain in cholesterol-fed male rats at 63 mg/kg/day relative to control. The class given is functional. The method in brief:
as §6

Test [21] concerns Rattus norvegicus. As to the kind of experiment: Increase of HDL level in cholesterol-fed male rats by FPLC method at 63 mg/kg/day relative to control. Format: functional. The method in brief: as §5
The test system of test [22] is Rattus norvegicus. In words: Increase of Apolipoprotein A-I level in cholesterol-fed male rats at 63 mg/kg/day relative to control. Format: functional. The method in brief: as §1
Test [23] concerns Rattus norvegicus. In words: Increase of HDL level in cholesterol-fed male rats by ultracentrifugation method at 63 mg/kg/day relative to control. The class given is functional. The method in brief: as §4
Test [24] has as its system Rattus norvegicus. In words: Triglyceride level in cholesterol-fed male rats at 63 mg/kg/day relative to control. The class given is functional. The method in brief: as §2
The subject of test [25] is Rattus norvegicus. As to the kind of experiment: Increase of total cholesterol level in cholesterol-fed male rats at 63 mg/kg/day relative to control. The class given is functional. The method in brief:
as §3

The subject of test [26] is Rattus norvegicus. In words: Increase of HDL level in cholesterol-fed male rats by ultracentrifugation method at 55 mg/kg/day relative to control. The class given is functional. The method in brief:
as §4

Test [27] relates to Rattus norvegicus. In words: Increase of total cholesterol level in cholesterol-fed male rats at 55 mg/kg/day relative to control. Format: functional. The method in brief:
as §3

The test system of test [28] is Rattus norvegicus. In words: Weight gain in cholesterol-fed male rats at 55 mg/kg/day relative to control. Format: functional. The method in brief: as §6
Test [29] concerns Rattus norvegicus. In words: Triglyceride level in cholesterol-fed male rats at 55 mg/kg/day relative to control. Format: functional. The method in brief: as §2
In test [30] the test system is Rattus norvegicus. As to the kind of experiment: Increase of HDL level in cholesterol-fed male rats by FPLC method at 55 mg/kg/day relative to control. Format: functional. The method in brief:
as §5

The test system of test [31] is Rattus norvegicus. In words: Increase of Apolipoprotein A-I level in cholesterol-fed male rats at 55 mg/kg/day relative to control. The class given is functional. The method in brief:
as §1

The species named for test [32] is Rattus norvegicus. In words: Increase in liver enzyme Alanine aminotransferase. Format: functional.
In test [33] the test system is Rattus norvegicus. In words: Increase of HDL level in cholesterol-fed male rats by FPLC method at 77 mg/kg/day relative to control. Format: functional. The method in brief: as §5
In test [34] the test system is Rattus norvegicus. In words: Triglyceride level in cholesterol-fed male rats at 77 mg/kg/day relative to control. The class given is functional. The method in brief:
as §2

The subject of test [35] is Rattus norvegicus. As to the kind of experiment: Weight gain in cholesterol-fed male rats at 77 mg/kg/day relative to control. Format: functional. The method in brief: as §6
In test [36] the test system is Rattus norvegicus. As to the kind of experiment: Increase of total cholesterol level in cholesterol-fed male rats at 77 mg/kg/day relative to control. The class given is functional. The method in brief: as §3
Test [37] deals with Rattus norvegicus. As to the kind of experiment: Increase of HDL level in cholesterol-fed male rats by ultracentrifugation method at 77 mg/kg/day relative to control. The class given is functional. The method in brief:
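Compound given in the diet, ad libitum, to groups of six male Sprague–Dawley rats on a cholesterol diet for 8 days. Serum lipoproteins were separated by classical ultracentrifugation, and HDL cholesterol was quantitated by an enzymatic colorimetric method. Results are reported as % change relative to untreated controls, with significance at p < 0.05 versus controls.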

Test [38] relates to Rattus norvegicus. As to the kind of experiment: Increase of Apolipoprotein A-I level in cholesterol-fed male rats at 77 mg/kg/day relative to control. The class given is functional. The method in brief: as §1

pEC50: −log10 of the molar value. Active and inactive are the calls of the source. The calls are words filed in the database; no cut-off is given here.

In the case of `Cc1ccc(C)c(OCCCC(C)(C)C(=O)O)c1` [GEMFIBROZIL], the outcome in the test with Hamster [1], in the test with Canis familiaris and in the test on Hamster [6] was inactive. In addition, the Activity is 54% in the test on Rattus norvegicus [2]; -29% in the test with Rattus norvegicus [3]; -23% in the test on Rattus norvegicus [4]; 104% with Rattus norvegicus [5]; 139% in the test on Rattus norvegicus [7]; 25% in the test on Rattus norvegicus [8]. The Activity with Rattus norvegicus [9] was 2%.
In general, pEC50 refers to the negative decadic logarithm of the EC50, by convention in mol/L. For `CC[C@H]1CCCCN1/C(S)=N/c1cc(Cl)ccc1C`, the Activity in the test listed under Rattus norvegicus [10] was 85%; with Rattus norvegicus [11] it was 39%; in the test listed under Rattus norvegicus [12], 129%; in the test on Rattus norvegicus [13], -88%; with Rattus norvegicus [14], 124%; in the test on Rattus norvegicus [15], 126%. Further, the Activity is listed as 404% in the test on Rattus norvegicus [17] and -56% with Rattus norvegicus [19]. In addition, the negative-log EC50 (pEC50) in test [16] and in test [18] was less than 4.00 each time.
For `CC[C@@H]1CCCCN1/C(S)=N/c1cc(Cl)ccc1C`, the Activity is 80% in the test listed under Rattus norvegicus [10]; 105% in the test filed under Rattus norvegicus [12]; -105% in the test on Rattus norvegicus [20]; 614% with Rattus norvegicus [21]; 30% in the test with Rattus norvegicus [22]; 129% with Rattus norvegicus [23]. Moreover, the Activity is reported as -54% with Rattus norvegicus [24] and 167% in the test with Rattus norvegicus [25]. The pEC50 in test [16] and in test [18] was less than 4.00 each time.
In the case of `CCC/N=C(\S)Nc1cc(Cl)ccc1C`, the Activity in the test on Rattus norvegicus [26] was 83%; with Rattus norvegicus [27], 6%; with Rattus norvegicus [28] it was -78%; with Rattus norvegicus [29], -54%; in the test with Rattus norvegicus [30], 292%; with Rattus norvegicus [31] it was 54%. Moreover, the pEC50 in test [16] and in test [18] was less than 4.00 in each case.
Regarding `CCCC/N=C(\S)Nc1cc(Cl)ccc1C`, the Activity with Rattus norvegicus [26] was 100%; in the test filed under Rattus norvegicus [32], 93%; in the test filed under Rattus norvegicus [10], 79%; with Rattus norvegicus [27], 39%; in the test listed under Rattus norvegicus [12] it was 44%; in the test on Rattus norvegicus [28] it was -53%. Besides, the values for the Activity in the test on Rattus norvegicus [29], in the test with Rattus norvegicus [30] and in the test on Rattus norvegicus [31] were -44%, 203% and 38%, respectively.
Consider `Cc1ccc(Cl)cc1/N=C(\S)NCc1ccccc1`, for which the Activity in the test on Rattus norvegicus [33] is 136%; with Rattus norvegicus [34] it was -21%; with Rattus norvegicus [35], 41%; in the test with Rattus norvegicus [36], 97%; in the test with Rattus norvegicus [37], 135%; with Rattus norvegicus [38] it was 27%.
